The target of assay [1] is Muscarinic acetylcholine receptor. The assay is described as follows: Binding activity to muscarinic acetylcholine receptor in rat heart, assayed using [3H]QNB as a radioligand in the presence of Gpp(NH)p. Put shortly: (§1)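 Male Wistar rat heart ventricles flushed, minced, Polytron-homogenized in 10 mM Na/K phosphate pH 7.4, spun 48000 g 15 min 4 °C, resuspended, gauze-filtered, diluted 1:750, 0.15-0.2 mg protein/2.0 mL. 10 μM Gpp(NH)p added to homogenate for line 3. Competitor 10^-12 to 10^-3 M. 10 μM atropine nonspecific. Filtration, scintillation counting. Ki from one-site fit.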

For assay [2], the target named is T1, Muscarinic acetylcholine receptor M1 (Rattus norvegicus) (UniProt P08482).
T1 sequence (whole entry): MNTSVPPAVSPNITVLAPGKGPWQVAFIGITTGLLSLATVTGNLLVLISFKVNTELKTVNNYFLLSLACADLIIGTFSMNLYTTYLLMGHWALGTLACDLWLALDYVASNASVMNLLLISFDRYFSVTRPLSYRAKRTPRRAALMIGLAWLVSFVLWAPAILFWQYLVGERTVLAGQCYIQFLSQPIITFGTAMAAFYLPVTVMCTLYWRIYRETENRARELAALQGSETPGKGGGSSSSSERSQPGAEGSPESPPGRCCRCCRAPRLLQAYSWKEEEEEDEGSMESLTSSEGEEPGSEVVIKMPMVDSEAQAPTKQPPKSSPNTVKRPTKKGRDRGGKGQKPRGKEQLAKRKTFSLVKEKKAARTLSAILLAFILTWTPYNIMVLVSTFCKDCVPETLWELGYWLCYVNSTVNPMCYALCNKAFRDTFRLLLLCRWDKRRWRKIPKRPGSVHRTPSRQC
In words: Muscarinic 1 receptor agonistic activity as the selectivity ratio of Ki against [3H]-QNB to that of [3H]PZ. Type of assay: functional.

The target in assay [3] is Muscarinic acetylcholine receptor. In words: Binding activity to the muscarinic acetylcholine receptor in rat cortex, assayed using [3H]PZ as a radioligand. In kind it is tissue-based. Put shortly: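 Rat (male Wistar, 200-250 g) cortex homogenized in ice-cold Na/K phosphate buffer pH 7.4, diluted 1:400, ~0.55 mg protein per 2.0 mL. 0.1 nM radioligand (84.1 Ci/mmol), made fresh just before use. Unlabeled competitor at final 10^-12 to 10^-3 M. 10 μM atropine for nonspecific. Filtered, counted by liquid scintillation. One-site competitive fit gives apparent Ki.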

For assay [4], the target named is Muscarinic receptor M1 and M2 (Rattus norvegicus) (UniProt P08482+P10980). In words: The agonist ratio as the ratio of Ki against [3H]QNB to that of [3H]-CD. Type of assay: functional.
The target in assay [5] is T2, Muscarinic acetylcholine receptor M2 (Rattus norvegicus) (UniProt P10980).
T2 sequence (whole entry): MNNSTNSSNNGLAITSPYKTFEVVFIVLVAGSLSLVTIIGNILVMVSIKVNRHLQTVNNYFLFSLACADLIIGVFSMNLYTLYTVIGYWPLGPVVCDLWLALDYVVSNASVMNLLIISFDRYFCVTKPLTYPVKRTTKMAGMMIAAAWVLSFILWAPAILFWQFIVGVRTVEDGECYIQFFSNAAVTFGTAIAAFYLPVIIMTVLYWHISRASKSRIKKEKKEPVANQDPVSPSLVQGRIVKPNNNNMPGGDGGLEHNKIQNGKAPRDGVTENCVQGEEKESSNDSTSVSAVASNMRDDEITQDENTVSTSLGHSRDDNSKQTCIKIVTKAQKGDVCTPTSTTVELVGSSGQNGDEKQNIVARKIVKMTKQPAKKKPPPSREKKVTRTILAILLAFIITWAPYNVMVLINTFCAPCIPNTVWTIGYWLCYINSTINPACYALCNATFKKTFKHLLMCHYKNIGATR
The assay is described as follows: Muscarinic 2 receptor agonistic activity was determined as the selectivity ratio of Ki against [3H]QNB+ Gpp(NH)p to that of [3H]QNB. Type of assay: functional.

In assay [6] the target is Muscarinic acetylcholine receptor. In words: Binding activity to the muscarinic acetylcholine receptor in rat cortex, assayed using [3H]CD as a radioligand. In kind it is tissue-based. Put shortly:
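Male Wistar rat cerebral cortex homogenate in 10 mM Na/K phosphate pH 7.4, diluted 1:300 (wet wt/v), ~0.75 mg protein per 2.0 mL. 1 nM radioligand (55.5 Ci/mmol), prepared fresh in buffer. Competitor 10^-12 to 10^-3 M. Nonspecific binding with 10 μM atropine. Rapid filtration on PEI-treated filters, scintillation counting. Apparent Ki by one-site competitive nonlinear regression.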

Assay [7] shares this target. The assay is described as follows: Binding activity to muscarinic acetylcholine receptor in rat heart, assayed using [3H]-QNB as a radioligand. The method in brief:
as §1

Assay [8] has the same target. The assay is described as follows: Binding activity against Muscarinic acetylcholine receptor in rat cortex, using [3H]QNB as a radioligand. In kind it is tissue-based. The method in brief: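 Competitor at final 10^-12 to 10^-3 M. 10 μM atropine defines nonspecific binding. Filtration on PEI-soaked GF/B filters, scintillation counting. Apparent Ki from one-site competitive nonlinear fit.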

The target of assay [9] is T1, Muscarinic acetylcholine receptor M1 (Rattus norvegicus). The assay is described as follows: Muscarinic 1 receptor agonistic activity as the selectivity ratio of Ki against [3H]-QNB+ Gpp(NH)p to that of [3H]PZ. In kind it is functional.

For 17 compounds, Ki and Ratio results are on record in ChEMBL document CHEMBL1125029, “Chemical and biochemical studies of 2-propynylpyrrolidine derivatives. Restricted-rotation analogues of N-methyl-N-(1-methyl-4-pyrrolidino-2-butynyl)acetamide (BM-5)” (J Med Chem, 1990).

On to `CC(=O)N1CCC[C@@H]1C#CC[N+](C)(C)C`, for which the Ki was determined as 5470 nM in assay [1]; 1630 nM in [3]; 110 nM in [6]; 2070 nM in assay [7]; 2230 nM in [8]. In addition, the Ratio in assay [2] was 1.3; in assay [4], 20.3; in assay [5], 2.6; in [9] it was 3.4.

Consider `CCOC(=O)N1CCC[C@@H]1C#CCN1CCCC1`, for which the Ki came to 1040 nM in [1]; 190 nM in assay [3]; 510 nM in [6]; 940 nM in [7]; 1160 nM in assay [8]. The Ratio was found to be 4.9 in assay [2], 2.3 in assay [4], 1.1 in assay [5] and 5.5 in assay [9].

On to `C(#C[C@H]1CCCN1)CN1CCCC1.Cl.Cl`, for which the Ki in assay [1] was determined as 19600 nM; in assay [3], 6500 nM; in [6] it was 1280 nM; in assay [7], 12900 nM; in assay [8], 3220 nM. In addition, the Ratio in [2] came out at 2; in assay [4] it was 2.5; in [5], 1.5; in assay [9], 3.

Regarding `CS(=O)(=O)N1CCC[C@@H]1C#CCN1CCCC1.Cl`, the inhibition constant Ki in assay [1] turned out to be 13400 nM; in assay [3], 4110 nM; in [6], 1980 nM; in assay [7], 5910 nM; in assay [8], 1920 nM. For the same compound, the Ratio in assay [2] was 1.4; in assay [4], 1; in assay [5] it was 2.3; in assay [9], 3.3.

As for `O=C1CCCN1CC#CCN1CCCC1` [OXOTREMORINE], the Ki in assay [1] came to 140 nM; in [3], 140 nM; in assay [6] it was 0.5 nM; in [7], 4 nM; in assay [8], 60 nM. In addition, the Ratio was 0.03 in assay [2], 120 in assay [4], 35 in assay [5] and 1 in assay [9].

As to `Cl.O=C(N1CCC[C@H]1C#CCN1CCCC1)C(F)(F)F`, the Ki is 8860 nM in assay [1]; 3100 nM in assay [3]; 2220 nM in assay [6]; 6400 nM in assay [7]; 3450 nM in assay [8]. The Ratio in assay [2] is 2.1; in [4], 1.6; in assay [5], 1.4; in [9] it was 2.9.

As to `CS(=O)(=O)N1CCC[C@H]1C#CCN1CCCC1.Cl`, the Ki in [1] was 15100 nM; in assay [3], 6050 nM; in assay [6], 3920 nM; in [7], 9190 nM; in assay [8] it was 3020 nM. Further, the Ratio in [2] was found to be 1.5; in assay [4], 0.8; in assay [5], 1.6; in [9] it was 2.5.

For the compound `CN(C)CC#C[C@@H]1CCCN1C(=O)OC(C)(C)C`, the Ki in assay [1] came to 14100 nM; in assay [3], 9040 nM; in assay [6], 3300 nM; in assay [7] it was 13400 nM; in [8], 11400 nM. Further, the Ratio in assay [2] worked out at 1.5; in assay [4] it was 3.5; in [5], 1.1; in assay [9] it was 1.6.

Consider `CC(=O)N1CCC[C@@H]1C#CCN1CCCC1.Cl`, for which the Ki in assay [1] is 1630 nM; in [3], 170 nM; in assay [6], 450 nM; in [7], 610 nM; in [8] it was 430 nM. In addition, the Ratio was found to be 3.6 in assay [2], 1 in assay [4], 2.7 in assay [5] and 9.6 in assay [9].

Take `COC(=O)N1CCC[C@@H]1C#CCN1CCCC1`: the Ki in assay [1] is 5060 nM; in assay [3], 1590 nM; in [6], 530 nM; in assay [7] it was 2940 nM; in [8], 810 nM. Besides, the Ratio in assay [2] came to 1.8; in [4], 1.5; in assay [5], 1.7; in assay [9], 3.2.

For `Cl.O=C(N1CCC[C@@H]1C#CCN1CCCC1)C(F)(F)F`, the Ki came out at 1070 nM in [1]; 140 nM in assay [3]; 440 nM in assay [6]; 1230 nM in assay [7]; 360 nM in [8]. Moreover, the Ratio is 8.8 in [2], 0.8 in [4], 0.9 in assay [5] and 7.6 in assay [9].

As to `CC(=O)N1CCC[C@@H]1C#CCN(C)C`, the Ki in assay [1] was 42400 nM; in assay [3], 5250 nM; in [6], 1650 nM; in assay [7] it was 11800 nM; in [8] it was 13800 nM. The Ratio in [2] is 2.2; in assay [4], 8.4; in assay [5] it was 3.6; in assay [9] it was 8.1.

Consider `CCOC(=O)N1CCC[C@H]1C#CCN1CCCC1`, for which the Ki in assay [1] was 1000 nM; in assay [3] it was 100 nM; in assay [6], 610 nM; in assay [7], 850 nM; in assay [8], 310 nM. The Ratio in assay [2] was 8.5; in assay [4] it was 0.5; in assay [5], 1.2; in assay [9] it was 10.

Turning to `CN(C)CC#C[C@H]1CCCN1C(=O)OC(C)(C)C`, the Ki came to 19600 nM in [1]; 5600 nM in assay [3]; 250 nM in assay [6]; 5160 nM in assay [7]; 3200 nM in assay [8]. Besides, the Ratio in [2] was found to be 0.9; in assay [4], 12.8; in [5], 3.8; in assay [9], 3.5.

For the compound `O=CN1CCC[C@@H]1C#CCN1CCCC1`, the Ki in [1] turned out to be 3120 nM; in assay [3], 1180 nM; in assay [6], 3350 nM; in [7], 3260 nM; in assay [8], 2390 nM. Besides, the Ratio in assay [2] was 2.7; in [4], 0.7; in [5], 1; in assay [9] it was 2.5.

Consider `CC(C)(C)OC(=O)N1CCC[C@H]1C#CCN1CCCC1`, for which the Ki stood at 900 nM in assay [1]; 70 nM in [3]; 330 nM in assay [6]; 130 nM in assay [7]; 980 nM in [8]. Besides, the Ratio is 1.9 in assay [2], 3 in [4], 6.9 in assay [5] and 13 in [9].

Take `CC(C)(C)OC(=O)N1CCC[C@@H]1C#CCN1CCCC1`: the Ki in [1] was 1960 nM; in assay [3], 420 nM; in [6], 220 nM; in [7], 1320 nM; in assay [8], 660 nM. For the same compound, the Ratio in assay [2] is 3.1; in assay [4], 3; in assay [5] it was 1.5; in [9] it was 4.7.

The term Ki denotes a dissociation constant, usually derived from enzyme kinetics or from competition with a known ligand.
